Results on 15 compounds are retold here after ChEMBL document CHEMBL2069278, “Novel substituted benzothiophene and thienothiophene carboxanilides and quinolones: synthesis, photochemical synthesis, DNA-binding properties, antitumor evaluation and 3D-derived QSAR analysis” (J Med Chem, 2012).

One experiment concerns HCT-116. Nature of the experiment: Cytotoxicity against human HCT116 cells after 72 hrs by MTT assay. The experiment is classed as functional, cell-based. Conditions: HCT-116, 72 h. A digest of the protocol:
(§1)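 Cells seeded on day 0 at 1 × 10^4 to 3 × 10^4 cells/mL (adherent lines in DMEM, MOLT-4 in suspension in RPMI, 10% FBS, 37 °C, 5% CO2); 10-fold dilutions 10−8–10−4 M for 72 h; MTT, OD 570 nm; percentage growth versus time-zero and control; IC50 by linear regression; quadruplicate, at least two experiments.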

Another experiment concerns MCF7. Nature of the experiment: Cytotoxicity against human MCF7 cells after 72 hrs by MTT assay. In kind it is functional, cell-based. Conditions: MCF7, 72 h. A digest of the protocol: as §1
A general note: Tetrazolium dyes change colour on reduction, which living cells bring about.

The subject of the next experiment is NCI-H460. Nature of the experiment: Cytotoxicity against human H460 cells after 72 hrs by MTT assay. The experiment is classed as functional, cell-based. The conditions noted are these: NCI-H460, 72 h. A digest of the protocol: as §1
The test system of the next experiment is MOLT-4. Nature of the experiment: Cytotoxicity against human MOLT4 cells after 72 hrs by MTT assay. In kind it is functional, cell-based. Conditions: MOLT-4, 72 h. A digest of the protocol:
as §1

The next experiment concerns SW-620. Nature of the experiment: Cytotoxicity against human SW620 cells after 72 hrs by MTT assay. The experiment is classed as functional, cell-based. The conditions noted are these: SW-620, 72 h. A digest of the protocol: as §1
Experiment [1] has as its target DNA topoisomerase 2-alpha (Homo sapiens) (UniProt P11388). Nature of the experiment: Inhibition of human topoisomerase 2-mediated DNA cleavage at 50 uM incubated for 45 mins followed by enzyme addition measured after 30 mins by agarose gel electrophoresis. A digest of the protocol: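 Compounds (50 μM) incubated with 350 ng supercoiled pUC19 before topoisomerase II addition; gel quantified for percentage poisoning normalized to etoposide at the same concentration.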

pIC50: −log10 of the molar value. Active and inactive are the calls of the source. No cut-off for these calls is given here.

DNA topoisomerase 2-alpha (Homo sapiens), sequence (P11388 whole entry): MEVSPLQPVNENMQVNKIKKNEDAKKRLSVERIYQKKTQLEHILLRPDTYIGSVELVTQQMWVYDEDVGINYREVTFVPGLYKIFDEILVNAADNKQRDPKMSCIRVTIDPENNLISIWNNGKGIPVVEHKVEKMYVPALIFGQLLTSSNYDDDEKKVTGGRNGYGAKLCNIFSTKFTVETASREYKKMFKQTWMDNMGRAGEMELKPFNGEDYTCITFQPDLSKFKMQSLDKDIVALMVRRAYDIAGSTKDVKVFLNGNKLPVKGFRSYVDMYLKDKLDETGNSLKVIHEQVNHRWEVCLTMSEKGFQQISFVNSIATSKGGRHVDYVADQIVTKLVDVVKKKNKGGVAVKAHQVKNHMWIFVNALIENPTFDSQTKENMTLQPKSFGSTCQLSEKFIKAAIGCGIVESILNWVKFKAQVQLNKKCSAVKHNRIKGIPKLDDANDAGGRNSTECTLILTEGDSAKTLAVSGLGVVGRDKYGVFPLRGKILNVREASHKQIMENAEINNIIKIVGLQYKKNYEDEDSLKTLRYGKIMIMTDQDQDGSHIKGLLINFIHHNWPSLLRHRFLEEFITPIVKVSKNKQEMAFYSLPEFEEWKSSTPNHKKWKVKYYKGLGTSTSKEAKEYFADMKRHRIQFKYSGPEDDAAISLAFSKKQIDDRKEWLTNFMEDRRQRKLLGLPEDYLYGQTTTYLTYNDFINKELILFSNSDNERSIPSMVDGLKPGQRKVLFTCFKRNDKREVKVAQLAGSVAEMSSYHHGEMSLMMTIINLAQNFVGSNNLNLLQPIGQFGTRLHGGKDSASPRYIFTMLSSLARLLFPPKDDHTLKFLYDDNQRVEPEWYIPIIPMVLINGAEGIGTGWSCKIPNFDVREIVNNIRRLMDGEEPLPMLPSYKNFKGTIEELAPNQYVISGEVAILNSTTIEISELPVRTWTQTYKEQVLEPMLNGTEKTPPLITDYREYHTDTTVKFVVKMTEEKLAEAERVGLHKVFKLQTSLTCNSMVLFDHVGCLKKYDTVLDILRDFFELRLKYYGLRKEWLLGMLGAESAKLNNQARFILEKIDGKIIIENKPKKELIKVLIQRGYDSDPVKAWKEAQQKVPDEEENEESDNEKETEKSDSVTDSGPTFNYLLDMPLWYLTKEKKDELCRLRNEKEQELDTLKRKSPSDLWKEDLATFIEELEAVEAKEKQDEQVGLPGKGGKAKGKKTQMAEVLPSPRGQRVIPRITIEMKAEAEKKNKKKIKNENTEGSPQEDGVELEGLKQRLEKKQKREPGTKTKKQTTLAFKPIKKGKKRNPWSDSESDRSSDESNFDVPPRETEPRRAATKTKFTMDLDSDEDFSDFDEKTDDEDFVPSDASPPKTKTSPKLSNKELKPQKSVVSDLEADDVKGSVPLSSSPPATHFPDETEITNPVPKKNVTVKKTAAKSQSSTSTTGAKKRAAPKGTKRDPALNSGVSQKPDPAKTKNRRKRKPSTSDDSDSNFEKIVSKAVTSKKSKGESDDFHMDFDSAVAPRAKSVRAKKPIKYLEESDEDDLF

In general, pIC50 refers to the IC50 on a negative log10 scale, so that one unit is a factor of ten. On to `CN(C)CCCNC(=O)c1ccc(NC(=O)c2sc3ccccc3c2Cl)cc1`, for which the pIC50 in the experiment on HCT-116 is 5.15; in the experiment on MCF7 it was 5.15; in the experiment with NCI-H460, 5.52.
For `CN(C)CCCNC(=O)c1ccc(NC(=O)c2sc3cc([N+](=O)[O-])ccc3c2Cl)cc1`, the pIC50 with MOLT-4 was 5.70; in the experiment on HCT-116 it was 5.70; in the experiment with SW-620, 6.00; with MCF7, 5.70; with NCI-H460 it was 5.70.
As for `Cn1c(=O)c2sc3ccccc3c2c2cc(C#N)ccc21`, the pIC50 with MOLT-4 is 5.06; in the experiment on HCT-116, under 5.00; in the experiment with SW-620, under 5.00; in the experiment with MCF7, under 5.00; in the experiment on NCI-H460 it was under 5.00.
For `CCOC(=O)c1ccc2c(c1)sc1c(=O)[nH]c3ccc(C(=O)NCCCN(C)C)cc3c12`, the pIC50 with MOLT-4 is 6.00; with HCT-116, 5.70; with SW-620, 6.00; in the experiment on MCF7, 5.52; with NCI-H460, 5.52.
On to `Cc1ccc2c(c1)sc1c(=O)[nH]c3ccc(C(=O)NCCCN(C)C)cc3c12`, for which the pIC50 in the experiment with MOLT-4 is 6.00; with HCT-116, 6.00; in the experiment on SW-620, 6.40; in the experiment on MCF7, 5.70; with NCI-H460, 5.70.
With `Cc1ccc2c(Cl)c(C(=O)Nc3ccc(C(=O)NCCCN(C)C)cc3)sc2c1`, the pIC50 with MOLT-4 is 5.70; in the experiment with HCT-116, 5.52; with SW-620, 5.70; in the experiment with MCF7 it was 5.52; in the experiment with NCI-H460, 5.70.
Regarding `CN(C)CCCNC(=O)c1ccc2[nH]c(=O)c3sc4cc([N+](=O)[O-])ccc4c3c2c1`, the pIC50 in the experiment on MOLT-4 is 5.70; with HCT-116, 5.70; in the experiment on SW-620, 5.70; in the experiment with MCF7, 5.52; with NCI-H460, 4.64.
For the compound `Cn1c(=O)c2sc3cc(C#N)ccc3c2c2ccccc21`, the pIC50 in the experiment with MOLT-4 was at most 5.00; in the experiment with HCT-116, under 5.00; in the experiment with SW-620, under 5.00; with MCF7 it was under 5.00; with NCI-H460, under 5.00.
As to `CN(C)CCCNC(=O)c1ccc2[nH]c(=O)c3sc4ccccc4c3c2c1`, the pIC50 is 6.00 in the experiment with MOLT-4; 6.00 with HCT-116; 6.00 in the experiment with SW-620; 5.70 in the experiment on MCF7; 5.70 in the experiment on NCI-H460.
Turning to `CN(C)CCCNC(=O)c1ccc2[nH]c(=O)c3sc4cc(Br)ccc4c3c2c1`, the pIC50 with MOLT-4 is 6.00; in the experiment on HCT-116 it was 6.40; with SW-620 it was 6.40; in the experiment with MCF7, 5.70; in the experiment on NCI-H460, 5.70.
Regarding `CN(C)CCCNC(=O)c1ccc(NC(=O)c2sc3cc(Br)ccc3c2Cl)cc1`, the pIC50 with MOLT-4, in the experiment with HCT-116, in the experiment with SW-620, in the experiment with MCF7 and in the experiment on NCI-H460 was 5.70 each time.
In the case of `COc1cc([C@@H]2c3cc4c(cc3[C@@H](O[C@@H]3O[C@@H]5CO[C@@H](C)O[C@H]5[C@H](O)[C@H]3O)[C@H]3COC(=O)[C@H]23)OCO4)cc(OC)c1O`, in experiment [1], the inhibition result was “Active”.
For the compound `CCOC(=O)c1ccc2c(Cl)c(C(=O)Nc3ccc(C(=O)NCCCN(C)C)cc3)sc2c1`, the negative-log IC50 (pIC50) was 5.70 in the experiment on MOLT-4; 5.52 in the experiment on HCT-116; 5.70 with SW-620; 5.30 with MCF7; 5.70 with NCI-H460.
As for `Cn1c(=O)c2sc3sccc3c2c2cc(C3=NCCN3)ccc21`, the pIC50 with MOLT-4 was 5.70; with HCT-116, 6.00; with SW-620, 6.52; in the experiment with MCF7, 5.70; with NCI-H460 it was 6.00.
With `Cn1c(=O)c2sc3sccc3c2c2cc(C#N)ccc21`, the negative-log IC50 (pIC50) in the experiment on MOLT-4 is 5.32; with HCT-116, under 5.00; in the experiment on SW-620, under 5.00; with MCF7 it was under 5.00; in the experiment on NCI-H460, under 5.00.
